APJ antag – blocks the human apelin receptor APJ | P35414 | CHO-K1 APJ beta-arrestin complementation, luminescence | inhibition, % at 20 µM | 330,000 compounds, 0.32% hits;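 active means inhibition above about 40% at 20 µM, limit read from the data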;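 further: cells challenged with 10 nM apelin-13 agonist together with compound; plate controls were apelin-13 plus DMSO wells for no effect and DMSO wells lacking apelin-13 for full effect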
Target sequence (P35414 whole entry, looked up): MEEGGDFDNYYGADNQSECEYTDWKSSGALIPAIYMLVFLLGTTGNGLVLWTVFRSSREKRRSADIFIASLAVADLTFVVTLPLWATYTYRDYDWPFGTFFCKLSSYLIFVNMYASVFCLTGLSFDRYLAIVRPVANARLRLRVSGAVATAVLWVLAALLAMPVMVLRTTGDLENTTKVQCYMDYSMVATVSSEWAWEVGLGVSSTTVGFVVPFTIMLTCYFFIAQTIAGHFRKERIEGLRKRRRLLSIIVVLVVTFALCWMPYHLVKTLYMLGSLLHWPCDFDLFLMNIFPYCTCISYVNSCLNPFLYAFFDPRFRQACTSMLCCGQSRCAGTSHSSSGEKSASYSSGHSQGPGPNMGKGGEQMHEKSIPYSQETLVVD
CXCR6 block – CXCR6 (human) receptor inhibition; AID 602244; O00574; inhibition, % at 20 µM; 360,000 compounds, 0.36% hits; CHO-K1 PathHunter CXCR6 beta-arrestin, luminescence; in the data active means inhibition above about 34%, passing the limit was not always enough;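 further: antagonist mode with CXCL16 agonist at 10 nM final; 0% = 10 nM CXCL16 with DMSO and 100% = unstimulated wells without agonist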
CCR6 antag – blocks CCL20-driven beta-arrestin recruitment at human CCR6; P51684; CHO-K1 CCR6 PathHunter beta-arrestin, luminescence, CCL20-stimulated; inhibition, % at 20 µM; 340,000 compounds, 0.49% hits; AID 493098;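 active means compounds whose inhibition of the agonist-driven luminescence signal at 20 µM reaches about 50%, limit read from the data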;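 further: cells stimulated with CCL20 at 14 nM final; plate controls were DMSO with CCL20 for no effect and DMSO without agonist for full effect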
APJ agonist – APJ receptor agonism. CHO-K1 APJ PathHunter beta-arrestin, luminescence; 0% DMSO wells, 100% apelin. activation, % at 20 µM. 330,000 compounds, 0.11% hits;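 active means activation more than six SD over the plate average, tested at 20 µM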;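 further: 0% = DMSO alone and 100% = apelin-13 at 10 nM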
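Material: engineered CHO-K1 APJ arrestin reporter cells; amount: 1000 CHO-K1 reporter cells seeded per well; incubation: compound stimulation 90 min at 25 °C, detection 60 min; signal: luminescent beta-gal fragment complementation, chemiluminescent substrate; read-out basis: APJ agonist activity; controls: DMSO-only wells as negative, 10 nM Apelin-13 as positive control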
EBI2 block – blocks human EBI2 receptor beta-arrestin signaling. P32249. EBI2 beta-arrestin recruitment, luminescence, 7a,25-OHC stimulated. inhibition, % at 5 µM. 360,000 compounds, 0.81% hits. AID 651636; in the data active means inhibition above about 38%;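 further: enzyme fragment complementation signal reports receptor beta-arrestin coupling in cells; 0% = agonist plus DMSO wells and 100% = wells without agonist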
* hit, by the source's call. The list is not random: actives were taken first. Their share in the collection is about 1.5%.

CCCn1c(N2CCN(C(=O)/C=C/C(=O)O)CC2)nc2ccccc21 was read as APJ antag 7.7, CXCR6 block 0.6, CCR6 antag -2.6, APJ agonist -1.5 and EBI2 block -6.8.
Screening CC1(C(=O)NS(=O)(=O)c2ccccc2C(F)(F)F)CCN1C(=O)CCc1cccs1 (stereo not given) returned CXCR6 block -3.4 and EBI2 block -6.2.
C=CCOC(=O)Nc1nc(CCNC(=O)OC(C)(C)C)c(C(=O)O)s1 was read as EBI2 block -11.7.
Screening CCC(=O)Nc1ccc(N2CCN(C(=O)c3cccs3)CC2)cc1 returned APJ antag 10.3, CXCR6 block -4.3, CCR6 antag -3.4, APJ agonist -3.6 and EBI2 block -14.9.
Cc1cc2c(cc1C)-c1nnnn1C(N1CCCCC1)C(=O)N2 (stereo not given) was read as EBI2 block -7.3.
Screening O=C(/C=C/c1ccc(Br)cc1)c1ccc(NC2=NCCCS2)cc1 returned APJ antag 7.8, CXCR6 block 4.8, CCR6 antag 20.7, APJ agonist -5.9 and EBI2 block 78.2*.
For COc1ccc(N=C2C(=O)Nc3ccccc32)cc1 the results were APJ antag 33.1, CXCR6 block 7.6, CCR6 antag 33.5, APJ agonist -10.6 and EBI2 block 15.8.
COC(=O)c1ccc(COc2cccn3c(N(C)C(=O)CCC4CCCC4)c(C)nc23)cc1 was read as CXCR6 block -1.8 and EBI2 block 3.5.
Screening COC(CNC(=O)c1ccc2c3c(onc13)-c1ccccc1C2=O)OC returned APJ antag -5.9, CXCR6 block 56.4*, APJ agonist 7.9 and EBI2 block 12.6.
CN(C)C(=O)c1ccc(SC(=S)NCc2ccccc2)cc1 was read as CXCR6 block 19.3 and EBI2 block 5.1.
For C=C(CN(C)C)C(=O)c1cc(OC)c(OC)cc1OC the results were CXCR6 block 37.6*, CCR6 antag 63.0* and EBI2 block 12.6.
For Cc1ccc(C(=O)N2CCN(Cc3ccc4c(c3)OCO4)CC2)cc1C the results were APJ antag 2.0, CXCR6 block -7.5, CCR6 antag 14.1, APJ agonist 0.4 and EBI2 block 3.0.
`COC(=O)c1cc(=O)n(Cc2cccs2)c(=Nc2ccccc2)s1` gave APJ antag 2.2, CXCR6 block 6.5, CCR6 antag 16.2, APJ agonist -5.0 and EBI2 block 24.7.
Cc1nc(SCc2nc3ccc(Cl)cc3[nH]2)c2oc3ccccc3c2n1 was read as APJ antag 9.1, CXCR6 block 1.8, CCR6 antag 5.5, APJ agonist -2.6 and EBI2 block 16.8.
Screening CN1CCN(C(c2ccc(Cl)cc2)c2cc(Cl)c3cccnc3c2O)CC1 (stereo not given) returned APJ antag 0.8, CXCR6 block 10.8, CCR6 antag 63.3*, APJ agonist -4.6 and EBI2 block 13.7.
For O=C(/C(=C\c1ccccc1)c1nc2ccccc2[nH]1)c1ccc(Cl)cc1 the results were APJ antag 7.9, CXCR6 block 7.9, CCR6 antag 18.9, APJ agonist 4.2 and EBI2 block 47.9*.
Screening CC(C)(C)OC(=O)N[C@@H](Cc1ccccc1)c1nnc(S(=O)(=O)Cc2cccc(F)c2)o1 returned APJ antag 29.4, CCR6 antag 69.0* and APJ agonist -0.2.
COc1ccc(Oc2ccc(/C=C/C(=O)c3ccc(O)cc3)cc2[N+](=O)[O-])cc1 was read as APJ antag 18.2, CXCR6 block 5.1, CCR6 antag 42.7, APJ agonist -3.7 and EBI2 block 78.8*.
`Cc1ccc(S(=O)(=O)N/N=C/c2cccc([N+](=O)[O-])c2)cc1` gave APJ antag 50.6*, CXCR6 block 8.6, CCR6 antag 36.6, APJ agonist -8.5 and EBI2 block -9.0.
For COc1ccc(OC)c(C(O)c2ncc(-c3ccc(C(F)(F)F)cc3)[nH]2)c1 (stereo not given) the results were CXCR6 block -9.5 and EBI2 block -2.6.
N#C/C(=C\c1ccc(-c2cccc([N+](=O)[O-])c2)o1)C(=O)Nc1nc(-c2cccs2)cs1 was read as APJ antag 30.5, CXCR6 block 30.2, CCR6 antag 83.6*, APJ agonist -7.1 and EBI2 block 4.1.
Screening COc1ccc(-c2csc(N3C(=N)SCC3=O)n2)cc1 returned APJ antag 19.2, CXCR6 block 28.6, CCR6 antag 55.8*, APJ agonist -6.3 and EBI2 block -4.0.
For Oc1ccc(N=Nc2ccc3c(c2)OCCO3)c(O)c1 the results were APJ antag 11.7, CXCR6 block 24.7, CCR6 antag 39.1, APJ agonist -4.3 and EBI2 block 5.7.
Screening CCOc1cccc2sc(N(CCCN(C)C)C(=O)c3ccc(S(=O)(=O)N4CCc5ccccc5C4)cc3)nc12 returned APJ antag -34.9, CXCR6 block 5.7, CCR6 antag 10.0, APJ agonist 8.6 and EBI2 block 2.0.
For Cc1ccc(S(=O)(=O)N2C3CCCCC3O[C@H]2CC(=O)c2cccs2)cc1 (stereo not given in full) the results were EBI2 block 3.8.
Screening CCCCNC(=S)NNC(=O)c1cc(-c2cccnc2)nc2ccccc12 returned APJ antag -0.3, CXCR6 block 21.7, CCR6 antag 53.6*, APJ agonist -9.3 and EBI2 block 1.1.
For COc1ccc(C(O)CNc2ccc(C)cc2)cc1 (stereo not given) the results were APJ antag -15.8, CXCR6 block 0.9, CCR6 antag 15.5, APJ agonist 14.2 and EBI2 block 66.4*.
CCOC(=O)CSC1=Nc2ccccc2C2=NC(CC(=O)NCc3ccccc3)C(=O)N12 (stereo not given) was read as APJ antag 5.5, CXCR6 block 1.7, CCR6 antag 10.2, APJ agonist 5.7 and EBI2 block -6.0.
Screening Cc1cc(C)n(CCc2nc(-c3cccs3)cs2)n1 returned APJ antag 7.4, CXCR6 block -6.0, CCR6 antag 20.2, APJ agonist -1.0 and EBI2 block 11.3.
Cc1ccc(/C=N/NC(=O)CN2CCN(Cc3ccccc3Cl)CC2)o1 was read as APJ antag -0.5, CXCR6 block -3.8, CCR6 antag 7.2, APJ agonist 3.7 and EBI2 block 25.3.
`CSCCC(C(=O)NC(C)(C)C)n1c(-c2cccc(NC(C)=O)c2)nc2ccccc21` (stereo not given) gave EBI2 block 1.0.
CC1(C)CC(=O)C2=C(C1)Nc1ccccc1N=C2 was read as APJ antag 57.9* and APJ agonist -31.2.
Screening CC1CC(C)CN(S(=O)(=O)N2CCCC(C(=O)NCc3ccccc3Cl)C2)C1 (stereo not given) returned APJ antag 4.1, CXCR6 block 7.0, CCR6 antag 56.0*, APJ agonist 4.1 and EBI2 block 4.5.
COc1cc(/C=C2/C(=O)ON=C2C)cc(Cl)c1O was read as APJ antag 29.4, CXCR6 block 33.6, CCR6 antag 58.9*, APJ agonist -5.0 and EBI2 block -3.9.
COc1ccc(OC)c(NC(=O)CSCc2cnn(-c3ccccc3)c2-n2cccc2)c1 was read as APJ antag 10.5, CXCR6 block -2.7, CCR6 antag 12.9, APJ agonist -4.2 and EBI2 block 14.9.

From PubChem BioAssay
